For experiment [1], the target named is T1, serine racemase (SR) in PC-12 cells (Rattus norvegicus, UniProt Q76EQ0).
T1 sequence (Q76EQ0 1-333): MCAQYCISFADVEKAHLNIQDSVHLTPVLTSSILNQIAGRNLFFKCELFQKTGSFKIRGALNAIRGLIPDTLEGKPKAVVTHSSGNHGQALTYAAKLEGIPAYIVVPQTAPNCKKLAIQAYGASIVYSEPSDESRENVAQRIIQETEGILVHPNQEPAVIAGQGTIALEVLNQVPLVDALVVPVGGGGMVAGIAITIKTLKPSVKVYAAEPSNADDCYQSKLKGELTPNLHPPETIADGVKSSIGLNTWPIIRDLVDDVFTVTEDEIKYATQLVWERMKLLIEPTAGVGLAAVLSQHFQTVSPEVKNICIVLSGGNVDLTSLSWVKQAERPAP
The experiment is described as follows: CE-LIF measurement of intra-cellular D-Ser production in PC-12 cells. The experiment is classed as cell-based. As to conditions: for intra-cellular D-Ser production: 36 h, PC-12, n = 3. In short, it runs like this:
(§1)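 PC-12 cells were kept in RPMI-1640 with 10% horse serum and 5% FBS, and 1321N1 cells in DMEM with 10% FBS. […] Pellets were spiked with D-Arg internal standard, ACN-extracted, dried and FITC-labelled. CE-LIF used 0.5 mM HP-β-CD in 80 mM borate, pH 9.3.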

For experiment [2], the target named is T2, serine racemase (SR) in C6 cells (Rattus norvegicus, UniProt Q76EQ0).
T2 sequence (Q76EQ0 1-333): T1 sequence (Q76EQ0 1-333)
As to the kind of experiment: CE-LIF measurement of intra-cellular D-Ser production in C6 cells. The experiment is classed as cell-based. The note with it: for intra-cellular D-Ser production: 36 h, C6, n = 3. In outline: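 C6 cells in DMEM with L-Gln, 10% FBS and 1% penicillin/streptomycin were grown at 37 °C in 5% CO2 to >70% confluence. They were then incubated for 36 h in medium with substrate amino acid (0–20 mM) or inhibitor amino acid (0–8 mM), in triplicate. ACN extracts with D-Arg internal standard were FITC-labelled, then run by CE-LIF in 0.5 mM HP-β-CD/80 mM borate, pH 9.3. D-Ser was quantified by area ratio to FITC-D-Arg.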

Experiment [3] deals with T3, serine racemase (SR) in HepG2 cells (Homo sapiens, UniProt Q9GZT4).
T3 sequence (Q9GZT4 1-340): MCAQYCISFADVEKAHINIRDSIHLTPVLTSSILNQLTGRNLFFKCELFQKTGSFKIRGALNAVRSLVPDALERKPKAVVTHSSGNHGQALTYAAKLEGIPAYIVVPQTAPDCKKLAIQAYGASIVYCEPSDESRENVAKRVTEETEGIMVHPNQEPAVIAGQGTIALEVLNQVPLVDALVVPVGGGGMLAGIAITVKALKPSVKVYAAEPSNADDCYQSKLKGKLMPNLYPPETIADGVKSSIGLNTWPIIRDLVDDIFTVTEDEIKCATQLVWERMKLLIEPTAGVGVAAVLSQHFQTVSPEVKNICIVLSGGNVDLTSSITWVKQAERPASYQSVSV
As to the kind of experiment: CE-LIF measurement of intra-cellular D-Ser production in HepG2 cells. The experiment is classed as cell-based. As to conditions: for intra-cellular D-Ser production: 36 h, HepG2, n = 3. In outline: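 Medium for HepG2 was EMEM with 1% L-Gln, 10% FBS, 1% sodium pyruvate and 1% penicillin/streptomycin. Cells at >70% confluence (37 °C, 5% CO2) were exposed for 36 h to medium with substrate amino acid (0–20 mM) or inhibitor amino acid (0–8 mM), in triplicate. Cell extracts in ACN with D-Arg internal standard were FITC-derivatized. CE-LIF used 0.5 mM HP-β-CD in 80 mM borate, pH 9.3, with D-Ser quantified against FITC-D-Arg.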

For experiment [4], the target named is T4, serine racemase (SR) in 1321N1 cells (Homo sapiens, UniProt Q9GZT4).
T4 sequence (Q9GZT4 1-340): T3 sequence (Q9GZT4 1-340)
The experiment is described as follows: CE-LIF measurement of intra-cellular D-Ser production in 1321N1 cells. The class given is cell-based. As to conditions: for intra-cellular D-Ser production: 36 h, 1321N1, n = 3. In short, it runs like this: as §1

Experiment [5] concerns SR protein (monomer and dimer) in PC-12 cells. As to the kind of experiment: Western blot of SR protein expression in PC-12 cells. The class given is cell-based, rat. As to conditions: 36-h treatment; for expression of the SR dimer relative to control: normalized to β-actin, n=2. In short, it runs like this:
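Lysates were BCA-assayed, and 20 μg protein per lane was run on reducing 4–12% SDS-PAGE and moved to PVDF. Blots were blocked in 5% milk, probed with a […] SR antibody, then an HRP secondary, and detected by ECL. Bands were quantified by densitometry, normalised to β-actin, n=2.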

Experiment [6] has as its system SR purified from mouse brain. As to conditions: read-out: Km for L-Ser; cited from earlier work.
Experiment [7] concerns purified recombinant human SR. As to conditions: read-out: Km for L-Ser; cited from earlier work.
The subject of a further experiment is primary microglia. As to conditions: LPS 100 ng/ml; cited from earlier work.

“Also recorded” adds a separate entry of the source.

The source of these data is article PMC3270116 (Analytical Biochemistry, 2011).

A word on the EC50: it is the concentration that produces a half-maximal response. Higher therefore signals weaker potency. For orientation: Km means the substrate concentration at which the rate is half of its maximum.

As to `N[C@@H](CO)C(=O)O` [L-Ser, L-serine], the EC50 in experiment [1] amounted to 5.41 ± 0.76 mM; in experiment [2] it was 9.37 ± 0.17 mM; in experiment [3], 7.87 ± 2.09 mM; in experiment [4], 9.16 ± 0.27 mM. Further, the “intra-cellular D-Ser production” value stood at 16.48 ± 1.72 in experiment [1] (L-Ser 2 mM in media); 21.97 ± 2.48 in experiment [1] (L-Ser 4 mM in media); 29.51 ± 4.93 in experiment [1] (L-Ser 6 mM in media); 31.46 ± 0.07 in experiment [1] (L-Ser 8 mM in media); 36.49 ± 1.64 in experiment [1] (L-Ser 10 mM in media); 38.01 ± 0.50 in experiment [1] (L-Ser 15 mM in media). For the same molecule, the “intra-cellular D-Ser production” value is on record as 39.13 ± 0.36 in experiment [1] (L-Ser 20 mM in media); 2.91 ± 0.17 in experiment [2] (L-Ser 2 mM in media); 3.05 ± 0.08 in experiment [2] (L-Ser 4 mM in media); 3.60 ± 0.14 in experiment [2] (L-Ser 6 mM in media); 7.17 ± 0.27 in experiment [2] (L-Ser 8 mM in media); 10.63 ± 0.45 in experiment [2] (L-Ser 10 mM in media). The “intra-cellular D-Ser production” value in experiment [2] (L-Ser 15 mM in media) is 15.64 ± 0.10; in experiment [2] (L-Ser 20 mM in media) it was 16.07 ± 0.16; in experiment [3] (L-Ser 2 mM in media), 15.48 ± 0.26; in experiment [3] (L-Ser 4 mM in media), 16.21 ± 0.21; in experiment [3] (L-Ser 6 mM in media) it was 17.53 ± 1.70; in experiment [3] (L-Ser 8 mM in media), 18.50 ± 1.48. Moreover, the “intra-cellular D-Ser production” value in experiment [3] (L-Ser 10 mM in media) is given as 20.10 ± 0.50; in experiment [3] (L-Ser 15 mM in media), 21.81 ± 0.35; in experiment [3] (L-Ser 20 mM in media), 26.28 ± 0.25; in experiment [4] (L-Ser 2 mM in media), 8.13 ± 0.14; in experiment [4] (L-Ser 4 mM in media), 9.26 ± 1.00; in experiment [4] (L-Ser 6 mM in media) it was 9.46 ± 0.87. In addition, the “intra-cellular D-Ser production” value turned out to be 9.54 ± 0.82 in experiment [4] (L-Ser 8 mM in media), 19.57 ± 0.77 in experiment [4] (L-Ser 10 mM in media), 21.94 ± 0.18 in experiment [4] (L-Ser 15 mM in media) and 22.31 ± 1.27 in experiment [4] (L-Ser 20 mM in media). The “increase in intra-cellular D-Ser levels” value in experiment [2] (C6, L-Ser 2.0 to 20.0 mM added to incubation buffer) was determined as 533%; in experiment [3] (HepG2, L-Ser 2.0 to 20.0 mM added to incubation buffer), 50%. Further, in experiment [5] (PC-12, L-Ser 10 mM), the “SR dimer or SR monomer expression relative to control” value is “neither of these treatments produced a significant change; also recorded: without causing a significant change”. For the same molecule, the Km is 18 mM in experiment [6] and 4 mM in experiment [7].
Consider lipopolysaccharide [LPS], for which the “increase in intra-cellular D-Ser concentration” value in experiment [1] (PC-12, LPS 10 ng/ml in incubation media) came out at 2.5 fold; in experiment [1] (PC-12, LPS 100 ng/ml in incubation media) it was 3.5 fold. The “expression of the SR dimer relative to control” value is 1.2 fold in experiment [5] (PC-12, LPS 10 ng/ml) and 1.6 fold in experiment [5] (PC-12, LPS 100 ng/ml). Further, the “D-Ser levels in the incubation media” value with primary microglia was “increased”. Further, in the experiment on primary microglia, the “expression of the dimeric form of SR” value is listed as “increased”.
